ChEMBL document CHEMBL2331117 (J Med Chem, 2013)

Experiments:
Mus musculus [1] = test: In vivo inhibition of mTORC1-mediated phosphorylation of 4EBP1 at ([…]) in human MCF7 cells xenografted into athymic nude mouse at 100 mg/kg, po after 32 hrs by Western blotting analysis relative to control; format: functional; conditions: MCF7, 32 h
Mus musculus [2] = test: In vivo inhibition of mTORC1-mediated phosphorylation of 4EBP1 at ([…]) in human MCF7 cells xenografted into athymic nude mouse at 100 mg/kg, po after 4 hrs by Western blotting analysis relative to control; format: functional; conditions: MCF7, 4 h
Method in brief: (§1)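 MCF-7 cells (DMEM, 10% FBS) were implanted subcutaneously at 5 × 10^6 cells in 50% cold HBSS/50% growth-factor-reduced matrigel into the hindflank of 5−8 week old female nude mice. At tumor size 40−150 mg, mice received a single oral dose of 100 mg/kg. Tumor lysates were pooled per group. Phospho-AKT (S473, T308), p70S6K (T389), S6 (S240/244) and 4E-BP1 (T37/46) were measured by Western blot normalized to α-tubulin.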

Mus musculus [3] = test: In vivo inhibition of mTORC1-mediated phosphorylation of 4EBP1 at ([…]) in human MCF7 cells xenografted into athymic nude mouse at 100 mg/kg, po after 1 hr by Western blotting analysis relative to control; format: functional; conditions: MCF7, 1 h
Mus musculus [4] = test: In vivo inhibition of mTORC1-mediated phosphorylation of pS6 at (serine 240/244) in human MCF7 cells xenografted into athymic nude mouse at 100 mg/kg, po after 32 hrs by Western blotting analysis relative to control; format: functional; conditions: MCF7, 32 h; method in brief: as §1
Mus musculus [5] = test: In vivo inhibition of mTORC1-mediated phosphorylation of pS6 at (serine 240/244) in human MCF7 cells xenografted into athymic nude mouse at 100 mg/kg, po after 24 hrs by Western blotting analysis relative to control; format: functional; conditions: MCF7, 24 h; method in brief: as §1
Mus musculus [6] = test: In vivo inhibition of mTORC1-mediated phosphorylation of pS6 at (serine 240/244) in human MCF7 cells xenografted into athymic nude mouse at 100 mg/kg, po after 8 hrs by Western blotting analysis relative to control; format: functional; conditions: MCF7, 8 h; method in brief: as §1
Mus musculus [7] = test: In vivo inhibition of mTORC2-mediated phosphorylation of AKT at serine 473 in human MCF7 cells xenografted into athymic nude mouse at 100 mg/kg, po after 24 hrs by Western blotting analysis relative to control; format: functional; conditions: MCF7, 24 h; method in brief: as §1
[8] = Plasma concentration in athymic mouse plasma xenografted with human PC3 cells at 100 mg/kg, po after 8 hrs; format: ADME, organism-based, PC-3; parameters: dose 100 mg/kg, route oral
[9] = target: RAF proto-oncogene serine/threonine-protein kinase (Homo sapiens, UniProt P04049); test: Inhibition of cRAF (unknown origin)
[10] = target: Phosphatidylinositol 3-kinase catalytic subunit type 3 (Homo sapiens, UniProt Q8NEB9); test: Inhibition of VPS34 (unknown origin)
[11] = target: Phosphatidylinositol 4,5-bisphosphate 3-kinase catalytic subunit gamma isoform (Homo sapiens, UniProt P48736); test: Inhibition of PI3Kgamma (unknown origin)
[12] = Volume of distribution at steady state in athymic nude mouse at 10 mg/kg, iv; format: ADME, organism-based; parameters: dose 10 mg/kg, route intravenous; conditions: in vivo, read-out: Vdss
[13] = Tmax in Beagle dog at 3 mg/kg, po; format: ADME, organism-based, Canis lupus familiaris; parameters: dose 3 mg/kg, route oral; conditions: in vivo
[14] = Drug uptake in tumor of athymic mouse xenografted with human MCF7 cells at 100 mg/kg, po after 24 hrs; format: ADME, organism-based, Neoplasm; parameters: dose 100 mg/kg, route oral; conditions: in vivo, BLD = below limit of detection
Plasma = test: Plasma concentration in athymic mouse plasma xenografted with human PC3 cells at 100 mg/kg, po after 32 hrs; format: ADME, organism-based, PC-3; parameters: dose 100 mg/kg, route oral; conditions: in vivo, BLD = below limit of detection
MCF7 = test: Antitumor activity against human MCF7 cells xenografted in athymic nude mouse at 50 mg/kg, po qd for 14 days relative to control; format: functional
Method in brief: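 Female athymic nude (NCr) mice, 5–8 weeks old, bearing subcutaneous MCF-7 tumors staged at 100–200 mg. Compound given orally qd for 14 days at 50 or 100 mg/kg as a solution/fine suspension in water with a 1:1 molar ratio of 1 N HCl. Caliper tumor mass = length × width²/2, measured twice weekly; body mass recorded daily.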

[15] = Metabolic stability in human liver microsomes after 30 mins; format: ADME, Microsome; conditions: read-out: Stability
Cytochrome P450 2C8 = target: T1, Cytochrome P450 2C8 (Homo sapiens, UniProt P10632); test: Inhibition of CYP2C8 (unknown origin); format: ADME
T1 sequence (P10632 whole entry): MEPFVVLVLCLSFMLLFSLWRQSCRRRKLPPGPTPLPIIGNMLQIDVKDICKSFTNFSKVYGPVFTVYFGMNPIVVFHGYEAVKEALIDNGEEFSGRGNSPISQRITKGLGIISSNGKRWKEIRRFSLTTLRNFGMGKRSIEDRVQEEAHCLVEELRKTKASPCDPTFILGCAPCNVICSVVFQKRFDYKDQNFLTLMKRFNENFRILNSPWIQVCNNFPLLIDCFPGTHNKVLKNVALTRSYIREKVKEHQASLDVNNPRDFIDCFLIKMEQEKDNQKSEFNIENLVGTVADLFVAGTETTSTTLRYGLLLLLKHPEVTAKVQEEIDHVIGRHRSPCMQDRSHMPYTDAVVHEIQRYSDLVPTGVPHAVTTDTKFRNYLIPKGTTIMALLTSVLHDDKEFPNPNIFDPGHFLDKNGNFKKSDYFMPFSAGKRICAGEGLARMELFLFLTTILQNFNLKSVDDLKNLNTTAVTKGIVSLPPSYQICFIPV

[16] = target: Mast/stem cell growth factor receptor Kit (Homo sapiens, UniProt P10721); test: Inhibition of KIT (unknown origin)
Mus musculus [17] = test: In vivo inhibition of mTORC1-mediated phosphorylation of 4EBP1 at ([…]) in human PC3 cells xenografted into athymic nude mouse at 100 mg/kg, po after 1 hr by Western blotting analysis relative to control; format: functional; conditions: PC-3, 1 h
Method in brief: (§2)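 PC-3 cells grown in DMEM with 20% FBS were implanted subcutaneously at 3 × 10^6 cells in ice-cold HBSS into the hindflank of 5−8 week old male nude mice. At tumor size 200−500 mg, mice received a single oral dose of 100 mg/kg. Plasma and tumors were collected at 1, 4, 8, 16, 24 and 32 h. Tumor lysates from each group (n = 5) were pooled. Phospho-proteins were quantified by Western blot and normalized to α-tubulin.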

Mus musculus [18] = test: In vivo inhibition of mTORC1-mediated phosphorylation of pS6 at (serine 240/244) in human PC3 cells xenografted into athymic nude mouse at 100 mg/kg, po after 1 hr by Western blotting analysis relative to control; format: functional; conditions: PC-3, 1 h; method in brief: as §2
Mus musculus [19] = test: In vivo inhibition of mTORC1-mediated phosphorylation of p70S6K at […] in human PC3 cells xenografted into athymic nude mouse at 100 mg/kg, po after 24 hrs by Western blotting analysis relative to control; format: functional; conditions: PC-3, 24 h; method in brief: as §2
Mus musculus [20] = test: In vivo inhibition of mTORC1-mediated phosphorylation of p70S6K at […] in human PC3 cells xenografted into athymic nude mouse at 100 mg/kg, po after 4 hrs by Western blotting analysis relative to control; format: functional; conditions: PC-3, 4 h; method in brief: as §2

Chain of RAF proto-oncogene serine/threonine-protein kinase (P04049 whole entry): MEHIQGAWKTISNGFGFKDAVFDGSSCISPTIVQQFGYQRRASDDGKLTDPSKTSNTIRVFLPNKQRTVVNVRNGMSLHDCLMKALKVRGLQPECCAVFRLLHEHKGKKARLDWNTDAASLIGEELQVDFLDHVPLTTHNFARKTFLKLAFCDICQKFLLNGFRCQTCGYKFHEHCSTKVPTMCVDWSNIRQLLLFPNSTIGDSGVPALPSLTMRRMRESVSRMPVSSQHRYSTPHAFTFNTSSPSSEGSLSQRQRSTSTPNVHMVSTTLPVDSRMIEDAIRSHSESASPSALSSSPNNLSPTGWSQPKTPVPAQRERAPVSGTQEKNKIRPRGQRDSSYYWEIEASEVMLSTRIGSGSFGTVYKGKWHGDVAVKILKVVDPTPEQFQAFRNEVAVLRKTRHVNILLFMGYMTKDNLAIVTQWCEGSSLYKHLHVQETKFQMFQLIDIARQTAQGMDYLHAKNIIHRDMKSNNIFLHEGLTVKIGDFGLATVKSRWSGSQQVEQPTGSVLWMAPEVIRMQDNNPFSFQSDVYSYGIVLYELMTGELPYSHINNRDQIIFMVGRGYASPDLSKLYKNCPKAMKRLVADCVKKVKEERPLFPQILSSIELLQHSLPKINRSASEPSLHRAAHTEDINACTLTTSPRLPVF
Chain of Mast/stem cell growth factor receptor Kit (P10721 whole entry): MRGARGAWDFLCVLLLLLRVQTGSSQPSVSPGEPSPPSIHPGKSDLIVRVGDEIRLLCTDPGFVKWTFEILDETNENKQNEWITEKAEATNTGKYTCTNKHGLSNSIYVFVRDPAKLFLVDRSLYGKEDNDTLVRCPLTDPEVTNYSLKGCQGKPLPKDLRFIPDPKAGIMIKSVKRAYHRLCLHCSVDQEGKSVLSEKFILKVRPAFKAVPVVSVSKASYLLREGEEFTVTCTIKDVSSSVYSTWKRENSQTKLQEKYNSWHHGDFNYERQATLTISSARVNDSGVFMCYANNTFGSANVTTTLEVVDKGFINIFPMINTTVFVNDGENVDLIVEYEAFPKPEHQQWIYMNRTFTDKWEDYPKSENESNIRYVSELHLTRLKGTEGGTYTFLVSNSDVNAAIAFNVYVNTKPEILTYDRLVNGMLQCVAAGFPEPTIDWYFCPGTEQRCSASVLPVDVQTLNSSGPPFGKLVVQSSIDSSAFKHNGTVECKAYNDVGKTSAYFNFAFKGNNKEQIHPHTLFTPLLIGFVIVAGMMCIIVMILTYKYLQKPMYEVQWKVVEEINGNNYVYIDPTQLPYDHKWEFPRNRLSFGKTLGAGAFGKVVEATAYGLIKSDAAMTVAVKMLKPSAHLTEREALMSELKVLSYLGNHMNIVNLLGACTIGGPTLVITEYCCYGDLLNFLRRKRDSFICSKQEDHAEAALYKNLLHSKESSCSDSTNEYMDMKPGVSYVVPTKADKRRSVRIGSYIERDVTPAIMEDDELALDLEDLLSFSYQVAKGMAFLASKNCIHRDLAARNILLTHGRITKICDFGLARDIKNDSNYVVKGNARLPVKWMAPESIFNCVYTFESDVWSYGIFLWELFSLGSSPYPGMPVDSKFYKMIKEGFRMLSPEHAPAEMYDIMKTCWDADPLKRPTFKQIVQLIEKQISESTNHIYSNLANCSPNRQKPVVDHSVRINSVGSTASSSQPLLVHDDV
Chain of Phosphatidylinositol 3-kinase catalytic subunit type 3 (Q8NEB9 whole entry, canonical isoform): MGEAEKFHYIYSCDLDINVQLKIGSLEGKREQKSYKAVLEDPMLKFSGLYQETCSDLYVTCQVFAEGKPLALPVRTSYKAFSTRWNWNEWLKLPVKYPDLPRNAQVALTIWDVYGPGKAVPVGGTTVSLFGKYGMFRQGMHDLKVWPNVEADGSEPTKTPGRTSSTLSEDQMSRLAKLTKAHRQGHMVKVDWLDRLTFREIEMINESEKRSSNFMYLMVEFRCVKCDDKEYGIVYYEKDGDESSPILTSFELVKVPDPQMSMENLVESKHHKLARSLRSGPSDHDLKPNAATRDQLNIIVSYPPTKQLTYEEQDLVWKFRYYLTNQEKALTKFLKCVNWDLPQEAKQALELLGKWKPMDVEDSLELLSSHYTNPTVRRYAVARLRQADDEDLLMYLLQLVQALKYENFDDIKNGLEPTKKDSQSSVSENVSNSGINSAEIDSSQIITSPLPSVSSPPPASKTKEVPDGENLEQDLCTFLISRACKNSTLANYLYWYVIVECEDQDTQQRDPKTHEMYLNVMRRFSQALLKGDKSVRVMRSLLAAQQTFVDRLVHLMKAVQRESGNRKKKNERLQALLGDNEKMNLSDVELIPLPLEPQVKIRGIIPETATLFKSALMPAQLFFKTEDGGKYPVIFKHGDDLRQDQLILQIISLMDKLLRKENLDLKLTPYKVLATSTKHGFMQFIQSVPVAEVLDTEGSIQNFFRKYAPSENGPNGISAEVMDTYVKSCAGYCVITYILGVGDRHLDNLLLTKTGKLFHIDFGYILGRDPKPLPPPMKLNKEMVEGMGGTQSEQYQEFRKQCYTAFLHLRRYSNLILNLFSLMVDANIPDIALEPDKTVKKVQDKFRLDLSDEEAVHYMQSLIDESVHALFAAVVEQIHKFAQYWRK
Chain of Phosphatidylinositol 4,5-bisphosphate 3-kinase catalytic subunit gamma isoform (P48736 whole entry, canonical isoform): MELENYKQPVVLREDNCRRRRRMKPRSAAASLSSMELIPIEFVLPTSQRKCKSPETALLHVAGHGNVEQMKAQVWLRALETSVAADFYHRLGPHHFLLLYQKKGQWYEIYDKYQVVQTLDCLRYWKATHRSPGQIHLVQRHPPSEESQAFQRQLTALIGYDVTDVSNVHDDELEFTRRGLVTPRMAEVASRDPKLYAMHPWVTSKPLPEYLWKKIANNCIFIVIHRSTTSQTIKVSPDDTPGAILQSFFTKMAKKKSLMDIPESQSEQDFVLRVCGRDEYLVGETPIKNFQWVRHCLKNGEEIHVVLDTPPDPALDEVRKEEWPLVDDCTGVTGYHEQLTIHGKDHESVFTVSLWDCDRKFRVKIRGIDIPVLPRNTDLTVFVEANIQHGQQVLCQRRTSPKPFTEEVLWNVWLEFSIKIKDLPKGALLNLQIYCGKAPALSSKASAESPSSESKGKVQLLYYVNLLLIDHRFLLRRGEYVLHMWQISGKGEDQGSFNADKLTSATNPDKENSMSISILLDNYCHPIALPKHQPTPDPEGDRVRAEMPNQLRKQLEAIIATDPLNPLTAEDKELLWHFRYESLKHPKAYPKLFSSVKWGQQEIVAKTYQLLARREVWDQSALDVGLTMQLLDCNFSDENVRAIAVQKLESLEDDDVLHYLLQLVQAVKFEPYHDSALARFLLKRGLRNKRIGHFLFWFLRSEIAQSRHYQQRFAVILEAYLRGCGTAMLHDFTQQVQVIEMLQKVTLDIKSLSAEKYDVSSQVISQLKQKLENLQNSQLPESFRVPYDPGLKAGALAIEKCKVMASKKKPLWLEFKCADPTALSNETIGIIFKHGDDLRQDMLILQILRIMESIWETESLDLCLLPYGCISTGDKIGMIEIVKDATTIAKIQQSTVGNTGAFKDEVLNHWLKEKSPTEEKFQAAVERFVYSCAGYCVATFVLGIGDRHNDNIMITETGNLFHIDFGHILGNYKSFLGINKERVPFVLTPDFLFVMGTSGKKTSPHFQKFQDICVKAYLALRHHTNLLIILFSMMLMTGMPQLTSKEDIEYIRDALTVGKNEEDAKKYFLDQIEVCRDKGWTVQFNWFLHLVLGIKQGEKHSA

**Q.** What does the source list for `Cc1c(C(=O)N2CCOc3ccc(-c4ccc(N)nc4)cc3C2)ccc(S(C)(=O)=O)c1F`?
**A.** inhibition in vivo at 100 mg/kg (Mus musculus [1]): 3%; inhibition in vivo at 100 mg/kg (Mus musculus [2]): 85%; inhibition in vivo at 100 mg/kg (Mus musculus [3]): 94%; inhibition in vivo at 100 mg/kg (Mus musculus [4]): -3%; inhibition in vivo at 100 mg/kg (Mus musculus [5]): -24%; inhibition in vivo at 100 mg/kg (Mus musculus [6]): 98%; inhibition in vivo at 100 mg/kg (Mus musculus [7]): -49%; concentration at 8 h [8]: 26.7 µM; IC50 [9]: > 3.5 µM; IC50 [10]: > 3.5 µM; IC50 [11]: > 5 µM; Vd [12]: 1.96 L/kg; Tmax [13]: 1 h; Drug uptake [14]: BLD; Cp (Plasma): BLD; Activity (MCF7): 22%; remaining at 0.5 h [15]: 93%; INH (Cytochrome P450 2C8): > 20 µM; IC50 [16]: > 3.5 µM; inhibition in vivo at 100 mg/kg (Mus musculus [17]): 94%; inhibition in vivo at 100 mg/kg (Mus musculus [18]): 88%; inhibition in vivo at 100 mg/kg (Mus musculus [19]): 11%; inhibition in vivo at 100 mg/kg (Mus musculus [20]): 95%
